{"data": "Published values gathered from unrelated publications", "target": "Serine/threonine-protein kinase ULK2 (ULK2, Homo sapiens, UniProt Q8IYT8)", "note": "Protocols differ between the studies behind these lines."}
{"SMILES": "Cc1ccc(C(=O)Nc2ccc(CN3CCN(C)CC3)c(C(F)(F)F)c2)cc1C#Cc1cnc2cccnn12", "test": "enzyme activity, inhibitor", "setting": "23.5 nM", "quantity": "remaining activity", "value": "94%"}
{"SMILES": "CCCOc1ccc([C@@H]2[C@@H](C(=O)O)[C@H](c3ccc4c(c3)OCO4)CN2CC(=O)Nc2c(CC)cccc2CC)cc1", "test": "cell-free assay, competition with immobilised ligand", "setting": "1 µM", "quantity": "remaining binding", "value": "76%"}
{"SMILES": "CCN1CCN(Cc2ccc(NC(=O)c3ccc(C)c(Oc4ccnc5[nH]ccc45)c3)cc2C(F)(F)F)CC1", "test": "target engagement in cells, inhibitor, chemoproteomics", "test system": "Huh-7", "setting": "10 µM", "quantity": "inhibition", "value": "-13.4%"}
{"SMILES": "FC(F)(F)Oc1cccc(-c2cnc3ccc(-c4ccncc4)nn23)c1", "test": "enzyme activity, inhibitor, radiometric", "setting": "5 µM", "quantity": "activity vs control", "value": "95%"}
{"SMILES": "O=C1NC(=O)c2cc(Nc3ccc(F)cc3)c(Nc3ccc(F)cc3)cc21", "test": "cell-free assay", "setting": "0.5 µM", "quantity": "remaining signal", "value": "84.7%"}
{"SMILES": "O=C(CSc1nc2nccnc2c(=O)n1CCc1ccccc1)Nc1nccs1", "test": "enzyme activity, inhibitor", "setting": "10 µM", "quantity": "inhibition", "value": "2%"}
{"SMILES": "COc1cc(/C=C/C(=O)CC(=O)/C=C/c2ccc(O)c(OC)c2)ccc1O", "test": "enzyme activity, inhibitor", "setting": "1 µM", "quantity": "activity vs control", "value": "105%"}
{"SMILES": "CC(=O)N1CCC(c2ccc(C(=O)NC3=NCCN3)cc2C(F)(F)F)CC1", "test": "cell-free assay, competition with immobilised ligand", "setting": "1 µM", "quantity": "remaining binding", "value": "82%"}
{"SMILES": "CS(=O)(=O)CCNCc1ccc(-c2ccc3ncnc(Nc4ccc(OCc5cccc(F)c5)c(Cl)c4)c3c2)o1", "test": "cell-free assay", "setting": "0.5 µM", "quantity": "remaining signal", "value": "104%"}
{"SMILES": "C[C@@]1(Cc2ccc(C#N)cc2)C(=O)N(c2cc(Cl)cc(Cl)c2)c2ncc(C(=O)NC3(c4nc(C5CCC5)no4)CC3)n21", "test": "cell-free assay, competition with immobilised ligand", "setting": "1 µM", "quantity": "remaining binding", "value": "100%"}
{"SMILES": "COc1cc(Nc2cnc(C#N)c(O[C@H](C)CN(C)C)n2)ncc1-c1cnn(C)c1", "test": "enzyme activity, inhibitor, radiometric", "setting": "1 µM", "quantity": "remaining activity", "value": "42%"}
{"SMILES": "CNC(=O)c1cc(Oc2ccc(NC(=O)Nc3ccc(Cl)c(C(F)(F)F)c3)cc2)ccn1", "test": "cell-free assay", "setting": "0.5 µM", "quantity": "remaining signal", "value": "106%"}
{"SMILES": "C=CC(=O)Nc1cc(Nc2nccc(Nc3cc(Cl)c(F)cc3C(C)(C)O)n2)c(OC)cc1N1CC[C@@H](N(C)C)C1", "test": "enzyme activity, inhibitor", "setting": "1 µM", "quantity": "inhibition", "value": "-2%"}
{"SMILES": "CN1CCN(c2cnc3c(C4CCN(C(=O)c5ccc(OC(F)(F)F)cc5N)CC4)ncnc3c2)CC1", "test": "cell-free assay, competition with immobilised ligand", "setting": "1 µM", "quantity": "remaining binding", "value": "100%"}
{"SMILES": "Cc1ccc(NC(=O)c2ccc(C)c(C(F)(F)F)c2)cc1C#Cc1nn(C2CCC(O)CC2)c2ncnc(N)c12 (stereo not shown)", "test": "cell-free assay", "setting": "10 µM", "quantity": "remaining signal", "value": "100%"}
{"SMILES": "O=C(Nc1cnn(-c2csc(C(=O)NC3COC3)c2)c1)Nc1c(F)cccc1Cl", "test": "enzyme activity, inhibitor", "setting": "5 µM", "quantity": "remaining activity", "value": "105%"}
{"SMILES": "Cc1cnc(NC2CCOCC2)nc1-n1cnc(C(=O)NC(CN)c2cc(F)cc(Cl)c2)c1 (stereo not shown)", "test": "enzyme activity, inhibitor, radiometric", "setting": "1 µM", "quantity": "remaining activity", "value": "110%"}
{"SMILES": "C[C@@H](c1cccc(C#N)c1)n1cc(Cl)cc(C(N)=O)c1=N", "test": "cell-free assay, competition with immobilised ligand", "setting": "1 µM", "quantity": "remaining binding", "value": "89%"}
{"SMILES": "CCN(CC)c1ccc(C2=NNC(=O)CC2C)cc1[N+](=O)[O-] (stereo not shown)", "test": "enzyme activity, inhibitor", "setting": "10 µM", "quantity": "remaining activity", "value": "97%"}
{"SMILES": "Cc1cc(NC(=O)c2cccc3cc(-c4cccc5[nH]nc(N)c45)ccc23)ccc1F", "test": "enzyme activity, inhibitor", "setting": "0.1 µM", "quantity": "activity vs control", "value": "105%"}
{"SMILES": "COc1cc(-c2cn(C3CCc4ccccc4N(CC(F)(F)F)C3=O)nn2)ccc1-n1ccc(C)n1 (stereo not shown)", "test": "cell-free assay, competition with immobilised ligand", "setting": "1 µM", "quantity": "remaining binding", "value": "88%"}
{"SMILES": "O=C1Nc2ccc(Cl)cc2C1=Cc1cc(Cl)c(O)c(Cl)c1", "test": "cell-free assay", "setting": "0.5 µM", "quantity": "remaining signal", "value": "101%"}
